Only some compounds are listed: those with a hit (about 2% of all), similar ones and a draw of the others.
AI-2 QS mod – modulators of Vibrio harveyi AI-2 quorum sensing system; Vibrio harveyi JMH597 AI-2 luminescence/OD600 ratio, 9 h; hits give low values; strain lacks LuxN and CqsS sensors; 0 = neutral-control median; activity change, % at 7.5 µM; 0.4% of 300,000 active; AID 2094; in the data active means activity change below about -75%, passing the limit was not always enough;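 further: luminescence divided by OD600 gain over 9 h not by final OD600 alone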
T cruzi repl – blocks replication of Trypanosoma cruzi. T. cruzi beta-gal in NIH3T3, luminescence, 90 h. inhibition, % (no concentration beside the values). 1.4% of 300,000 active;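 active means mean inhibition across valid replicates above about 55%, limit read from the data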;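 further: signal also drops with host cell toxicity which is not excluded here; higher percent means less beta-gal luminescence so fewer parasites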
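Assay system: NIH/3T3 host cells with β-galactosidase reporter T. cruzi; input: 5,000 host fibroblasts per well; compound: single 50 nL compound addition per well in DMSO; timing: ≥90 h infection period, 3 h prior cell attachment; measured by: GalScreen β-gal luminescence, detergent lysis, 60 min; evaluation: percent inhibition of parasite-derived β-gal signal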
HIF activator – HIF pathway transcriptional activation; U2OS HRE-luciferase reporter, luminescence; normalized: DMSO 0%, desferrioxamine 100%; activation, % at 7.5 µM (by protocol); 0.32% of 300,000 active; AID 1910;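 active means mean activation of at least 10% of the iron chelator positive control signal, with at least half of replicates also reaching 10%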
ARNT TACC3 PPI – ARNT/TACC3 interaction disruption | AID 623870 | inhibition, % at 9.99 µM | Q9Y6A5 | 0.66% of 390,000 active | AlphaScreen His-ARNT PAS-B/GST-TACC3 binding, luminescence; TACC3 fragment carries E629A point mutation;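 active means mean inhibition of replicates at least 50% and at least half of replicates each reaching 50%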
Of the large screens only hits and unclear results are named; the others gave an inactive call.

CC1CCCN(c2ccc(C(=O)NCc3ccc4c(c3)OCO4)cc2[N+](=O)[O-])C1 (centres undefined)	none
Cc1noc(C)c1NC(=O)N(C)C[C@H]1Oc2ccc(NS(=O)(=O)c3cn(C)cn3)cc2C(=O)N([C@@H](C)CO)C[C@@H]1C	none (no result: AI-2 QS mod, T cruzi repl, HIF activator)
C[C@@H]1CN([C@H](C)CO)C(=O)c2cc(-c3cccc(C#N)c3)cnc2O[C@H]1CN(C)Cc1ccncc1	none (no result: AI-2 QS mod, T cruzi repl, HIF activator)
CSc1nc(SCC(=O)NC(c2ccccc2)c2ccccc2)c2c3c(sc2n1)CN(C)CC3	T cruzi repl 64
CCOC(=O)c1c(C)n(-c2ccc(C)cc2)c2ccc(OCC(O)CNCCCO)cc12 (centres undefined)	none (no result: T cruzi repl, HIF activator)
COc1cc(NC(=O)c2cc([N+](=O)[O-])ccc2NC(=O)CNCc2ccccn2)cc(OC)c1	ARNT TACC3 PPI 38
CCCCCc1ccc(OCCOCCn2c[n+](C)c3ccccc32)c(CCCCC)c1	none (no result: ARNT TACC3 PPI)
O=C(CCOc1ccccc1)Nc1ccc([N+](=O)[O-])cc1	AI-2 QS mod -79 (no result: ARNT TACC3 PPI)
COc1ccc(-n2ncc(Cl)c(Cl)c2=O)cc1	T cruzi repl 57 (no result: ARNT TACC3 PPI)
Cc1ccc(S(=O)(=O)CC(CN2CCCCC2)N2CCCCC2)cc1 (centres undefined)	none (no result: ARNT TACC3 PPI)
O=c1nc(N/N=C/c2ccccn2)cn[nH]1	AI-2 QS mod -88, ARNT TACC3 PPI 64
O=c1c(CO)cc(CO)cc(CO)c1O	ARNT TACC3 PPI 74
C=C1N(C)c2cc([N+](=O)[O-])c(N)cc2C1(C)C	T cruzi repl 68
Cc1ccc2c(c1)N(C)/C(=C/c1cccc[n+]1CCO)S2	T cruzi repl inconclusive
CC1CN(CCCCOc2cccc(Oc3ccccc3)c2)CC(C)O1 (centres undefined)	T cruzi repl 56
CC(C)CN(C(=O)c1ccc([N+](=O)[O-])s1)c1c(N)n(Cc2ccccc2)c(=O)[nH]c1=O	T cruzi repl 64 (no result: AI-2 QS mod)
Cc1ccc(C)c(N/C(N)=N/c2nc(C)cc(C)n2)c1	T cruzi repl 65
C[C@@H]1CCCCO[C@H](CN(C)Cc2ccc(C(=O)O)cc2)[C@@H](C)CN([C@@H](C)CO)C(=O)c2cc(NC(=O)Nc3ccccc3)ccc2O1	none (no result: AI-2 QS mod, T cruzi repl, HIF activator)
Cc1cccc(N(Cc2ccccc2)C(=O)CCl)c1	T cruzi repl 72
CCOc1cccc(/C=N/Nc2ccc(S(=O)(=O)N(CC)CC)cn2)c1O	HIF activator 9.8
CC1CC(C)CN(Cc2nc(N)nc(Nc3ccccc3)n2)C1 (centres undefined)	none
C/C(=N\N1C(=O)c2ccccc2NC1c1ccccc1)c1ccccc1O (centres undefined)	T cruzi repl 66
C/C(=N\NC(=O)c1nnn(-c2nonc2N)c1-c1ccc2c(c1)OCO2)c1ccccc1	none
N#Cc1c(C(F)(F)F)cc(-c2ccco2)nc1SCc1ccccn1	none
COc1ccc(C2CC(c3cccs3)=NN2C(=O)CSc2nc3ccccc3s2)cc1 (centres undefined)	none
O=C(Nc1nc(-c2ccccn2)cs1)c1ccccc1-n1cnnn1	T cruzi repl 63.0, HIF activator 52.1
Cc1ccc(S(=O)(=O)Nc2nc(-c3ccc(F)cc3)cs2)cc1	AI-2 QS mod -92, T cruzi repl inconclusive
O=C(c1ccc(Cn2c(=S)[nH]c3ccc(N4CCOCC4)cc3c2=O)cc1)N1CCN(c2ccc(F)cc2)CC1	T cruzi repl 85
CC(=O)C1=C(c2ccccc2)N(C(C)=O)n2c(C)nnc2S1	ARNT TACC3 PPI 35
CCN(CC)CCn1c(SCC(=O)NCc2ccco2)nc2c(sc3ccccc32)c1=O	none
COc1ccc(C(=O)OC2CCN(C)CC2)cc1	T cruzi repl 55
COc1ccc(NC(C)=O)c(C)c1	none (no result: ARNT TACC3 PPI)
C#CCOCCOCCOCCNc1nc(N2CCN(C(=O)[C@H](CCCCN)n3cc([C@@H](N)CO)nn3)CC2)nc(N2CCN(C(=O)[C@H](Cc3cc4ccccc4[nH]3)n3cc([C@@H](N)Cc4ccc(O)cc4)nn3)CC2)n1	none (no result: ARNT TACC3 PPI)
COc1ccc(NC(=O)N2CCCCN3[C@H](CO)[C@@H](c4ccc(C#CCC(C)C)cc4)[C@@H]3C2)cc1	none (no result: AI-2 QS mod, T cruzi repl, HIF activator)
O=C(NCCc1c[nH]c2ccccc12)C1CCC(Cn2c(=S)[nH]c3ccccc3c2=O)CC1 (centres undefined)	T cruzi repl 75
CO[C@@H]1CN(C)C(=O)c2ccc(NS(=O)(=O)c3ccccc3)cc2OC[C@H](C)N(C)C[C@H]1C	none (no result: AI-2 QS mod, T cruzi repl, HIF activator)
C[C@H](CO)N1C[C@H](C)[C@@H](CN(C)C(=O)Nc2ccc3c(c2)OCO3)OCCCC[C@H](C)Oc2ccc(NS(=O)(=O)c3cccs3)cc2C1=O	none (no result: AI-2 QS mod, T cruzi repl, HIF activator)
C/C(=N\N1C(=O)c2ccccc2NC1c1ccco1)c1ccccc1O (centres undefined)	T cruzi repl 61
COc1ccc(OC)c(Nc2nc(N(C)c3ccccc3)nc(N)c2[N+](=O)[O-])c1	T cruzi repl 69.1
C[C@H]1CN([C@@H](C)CO)S(=O)(=O)c2ccc(C3=CCCCC3)cc2O[C@H]1CN(C)Cc1ccccc1F	none (no result: AI-2 QS mod, T cruzi repl, HIF activator)
O=c1c2ccc([N+](=O)[O-])cc2ncn1CCOc1cccc(Br)c1	T cruzi repl 67
COc1ccccc1CN1CC(C(=O)NCCN(C)CCc2ccccc2)CCC1=O (centres undefined)	T cruzi repl 60
Cc1c(C(=O)NC2CCN(Cc3ccccc3)C2)oc2ccc(Br)cc12 (centres undefined)	none
O=C(C[C@@H]1C[C@H]2c3cc(NC(=O)c4ccc5c(c4)OCO5)ccc3O[C@H]2[C@H](CO)O1)NCCc1ccccc1	none (no result: AI-2 QS mod, T cruzi repl, HIF activator)
CN1CCN(C(=O)C[C@@H]2CC[C@H]3[C@@H](COC[C@@H](O)CN3C(=O)Cc3ccccc3)O2)CC1	none (no result: AI-2 QS mod, T cruzi repl, HIF activator)
Cc1noc(C)c1S(=O)(=O)Nc1ccc2c(c1)CC(=O)N([C@H](C)CO)C[C@@H](C)[C@@H](CN(C)C(=O)Nc1cccc3ccccc13)O2	none (no result: AI-2 QS mod, T cruzi repl, HIF activator)
COc1ccc(Nc2ccc3c(c2)=NC2(CCCCC2)[N+]=3[O-])cc1	T cruzi repl 58
CN1CCC(N(C)S(=O)(=O)c2ccc(NC(=O)COc3cccc(Cl)c3)cc2)CC1	T cruzi repl 56
O=C(OCC(=O)N1CCOCC1)c1ccc(Cl)cc1[N+](=O)[O-]	AI-2 QS mod -79
CO[C@H]1CN(C)C(=O)c2cc(NC(=O)C3CCCC3)ccc2OC[C@@H](C)N(C)C[C@H]1C	none (no result: AI-2 QS mod, T cruzi repl, HIF activator)
Nc1ccc(S(=O)(=O)Nc2ccc(C(=O)c3ccccc3)cc2)cc1	none
Cc1cc(Nc2nc3ccccc3nc2Cl)n(-c2ccc([N+](=O)[O-])cc2)n1	T cruzi repl 55
C/C(=N\NC(=O)c1ccccc1)c1c(C)[nH]n(-c2ccccc2)c1=O	ARNT TACC3 PPI 42
CCCc1nc(C)cc(N2CCN(c3ccccc3)CC2)n1	none
O=C(C[C@H]1CC[C@@H]2[C@H](COC[C@@H](O)CN2Cc2cccc(-c3ccncc3)c2)O1)N1CCN(c2ccccc2)CC1	none (no result: AI-2 QS mod, T cruzi repl, HIF activator)
O=c1c(Cl)c(Cl)cnn1Cc1ccc(F)cc1	none
Cc1ccc(-c2nnn(CC(=O)N3c4ccccc4CCc4ccccc43)n2)cc1	T cruzi repl 58
O=C(CCl)Nc1ccc(-c2ccccc2)cc1	T cruzi repl 61

Screening data as filed in PubChem BioAssay.
